# Laboratory results: ChEMBL document CHEMBL1817558, “Design, synthesis and antimicrobial activity of chiral 2-(substituted-hydroxyl)-3-(benzo[d]oxazol-5-yl)propanoic acid derivatives” (2011)
# Tests used:
# Assay type in all cases: functional
# [1] = test system: Candida albicans; test: microbe, parasite or virus in culture; details: ATCC 10231, 24 h
# [2] = test system: Escherichia coli; test: Antibacterial activity against Escherichia coli ATCC 11303 after 24 hrs by NCCLS M7-A6 broth dilution method; details: ATCC 11303, 24 h
# Summary of the method: (§1)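 Broth microdilution MIC per NCCLS. The 4 mg/mL DMSO stock was diluted in Mueller-Hinton broth with inoculum at 10^5 CFU/mL. Twofold serial dilutions gave final concentrations of 200 to 0.39 µg/mL. Incubation was 24 h at 37 °C, and cultures were streaked on plates to check clarity. MIC was the lowest concentration giving a clear well. Controls were medium-only and DMSO-only inoculated broth.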
# [3] = test system: Staphylococcus aureus; test: Antibacterial activity against Staphylococcus aureus ATCC 10832 after 24 hrs by NCCLS M7-A6 broth dilution method; details: ATCC 10832, 24 h
# Summary of the method: (§2)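 96-well microtitre broth dilution in Mueller-Hinton broth, inoculum 10^5 CFU/mL. Compounds dissolved in DMSO at 4 mg/mL, then twofold serial dilution giving final 200 down to 0.39 µg/mL. Incubated 24 h at 37 °C. Cultures streaked on plates to check clarity; MIC taken as lowest concentration leaving the well clear. DMSO-only solvent control run at matching dilutions.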
# [4] = test system: Staphylococcus aureus; test: Antibacterial activity against methicillin-resistant Staphylococcus aureus ATCC 700699 after 24 hrs by NCCLS M7-A6 broth dilution method; details: ATCC 700699, 24 h
# Summary of the method: as §2
# [5] = test system: Bacillus subtilis; test: Antibacterial activity against Bacillus subtilis ATCC 33712 after 24 hrs by NCCLS M7-A6 broth dilution method; details: ATCC 33712, 24 h
# Summary of the method: as §1
Structure (SMILES),MIC [1] [µg/mL],MIC [2] [µg/mL],MIC [3] [µg/mL],MIC [4] [µg/mL],MIC [5] [µg/mL]
CC(=O)N1CCN(c2ccc(OCC3COC(Cn4ccnc4)(c4ccc(Cl)cc4Cl)O3)cc2)CC1 (stereo not drawn) [KETOCONAZOLE],< 0.39,,,,
CC(C)(O/N=C(\C(=O)N[C@@H]1C(=O)N2C(C(=O)[O-])=C(C[n+]3ccccc3)CS[C@H]12)c1csc(N)n1)C(=O)O [CEFTAZIDIME],,200,0.78,12.5,6.25
Cc1oc(-c2ccccc2)nc1CCCc1nc2cc(C[C@@H](Oc3ccc(C(F)(F)F)cc3)C(=O)O)ccc2o1,> 200,25,12.5,6.25,12.5
CC1=C(C(=O)O)N2C(=O)[C@@H](NC(=O)[C@H](N)C3=CCC=CC3)[C@H]2SC1 [CEPHRADINE],,25,25,50,50
CC1(C)S[C@@H]2[C@H](NC(=O)Cc3ccccc3)C(=O)N2[C@H]1C(=O)[O-].[Na+] [PENICILLIN G SODIUM],,0.78,3.12,3.12,< 0.39
Cc1oc(-c2ccccc2)nc1CCCc1nc2cc(C[C@H](Oc3ccc(-c4ccccc4)cc3)C(=O)O)ccc2o1,> 200,3.12,1.56,1.56,3.12
Cc1oc(-c2ccccc2)nc1CCCc1nc2cc(C[C@H](Oc3cc(F)c(F)c(F)c3)C(=O)O)ccc2o1,> 200,25,12.5,6.25,6.25
Cc1oc(-c2ccccc2)nc1CCCc1nc2cc(C[C@H](Oc3cccc4ncccc34)C(=O)O)ccc2o1,> 200,200,25,25,50
Cc1oc(-c2ccccc2)nc1CCCc1nc2cc(C[C@H](Oc3ccc(Cl)cc3)C(=O)O)ccc2o1,> 200,25,6.25,6.25,12.5
Cc1ccc(O[C@@H](Cc2ccc3oc(CCCc4nc(-c5ccccc5)oc4C)nc3c2)C(=O)O)cc1,> 200,50,25,12.5,50
Cc1oc(-c2ccccc2)nc1CCCc1nc2cc(C[C@@H](Oc3ccc(OCc4ccccc4)cc3)C(=O)O)ccc2o1,> 200,25,25,25,12.5
CC(=O)c1ccc(O[C@@H](Cc2ccc3oc(CCCc4nc(-c5ccccc5)oc4C)nc3c2)C(=O)O)cc1,> 200,> 200,100,100,> 200
Cc1oc(-c2ccccc2)nc1CCCc1nc2cc(C[C@H](Oc3ccc(Cl)cc3Cl)C(=O)O)ccc2o1,> 200,6.25,3.12,1.56,3.12
Cc1oc(-c2ccccc2)nc1CCCc1nc2cc(C[C@H](OC(C)C)C(=O)O)ccc2o1,> 200,200,50,50,50
Cc1oc(-c2ccccc2)nc1CCCc1nc2cc(C[C@H](Oc3ccc(C(C)(C)C)cc3)C(=O)O)ccc2o1,> 200,3.12,1.56,1.56,3.12
Cc1oc(-c2ccccc2)nc1CCCc1nc2cc(C[C@H](Oc3cccnc3)C(=O)O)ccc2o1,> 200,> 200,200,200,> 200
Cc1oc(-c2ccccc2)nc1CCCc1nc2cc(C[C@H](Oc3ccc(C#N)cc3)C(=O)O)ccc2o1,> 200,200,50,50,50

Structure (SMILES),MIC [1] [µg/mL],MIC [2] [µg/mL],MIC [3] [µg/mL],MIC [4] [µg/mL],MIC [5] [µg/mL]
Cc1oc(-c2ccccc2)nc1CCCc1nc2cc(C[C@H](Oc3ccccc3)C(=O)O)ccc2o1,> 200,100,25,25,25
Cc1oc(-c2ccccc2)nc1CCCc1nc2cc(C[C@H](Oc3cccc(I)c3)C(=O)O)ccc2o1,> 200,25,3.12,1.56,12.5
COc1ccc(O[C@@H](Cc2ccc3oc(CCCc4nc(-c5ccccc5)oc4C)nc3c2)C(=O)O)cc1,> 200,100,25,25,50
CO[C@@H](Cc1ccc2oc(CCCc3nc(-c4ccccc4)oc3C)nc2c1)C(=O)O,> 200,> 200,200,100,200
Cc1oc(-c2ccccc2)nc1CCCc1nc2cc(C[C@@H](Oc3ccc(C(C)(C)C)cc3)C(=O)O)ccc2o1,> 200,25,12.5,12.5,12.5
Cc1oc(-c2ccccc2)nc1CCCc1nc2cc(C[C@H](Oc3ccc(Br)cc3)C(=O)O)ccc2o1,> 200,12.5,3.12,3.12,6.25
Cc1oc(-c2ccccc2)nc1CCCc1nc2cc(C[C@H](Oc3ccccc3Br)C(=O)O)ccc2o1,> 200,50,25,25,50
Cc1oc(-c2ccccc2)nc1CCCc1nc2cc(C[C@H](Oc3cccc(F)c3)C(=O)O)ccc2o1,> 200,50,12.5,12.5,25
Clc1ccc(COC(Cn2ccnc2)c2ccc(Cl)cc2Cl)c(Cl)c1.O=[N+]([O-])O (stereo not drawn) [MICONAZOLE NITRATE],1.56,,,,
COC(=O)[C@H](Cc1ccc2oc(CCCc3nc(-c4ccccc4)oc3C)nc2c1)Oc1ccc(-c2ccccc2)cc1,> 200,> 200,> 200,> 200,> 200
Cc1oc(-c2ccccc2)nc1CCCc1nc2cc(C[C@H](Oc3ccc(C(F)(F)F)cc3)C(=O)O)ccc2o1,> 200,12.5,1.56,1.56,6.25
Cc1oc(-c2ccccc2)nc1CCCc1nc2cc(C[C@H](Oc3ccc(F)cc3)C(=O)O)ccc2o1,> 200,50,12.5,12.5,25
Cc1oc(-c2ccccc2)nc1CCCc1nc2cc(C[C@@H](Oc3ccc(-c4ccccc4)cc3)C(=O)O)ccc2o1,> 200,12.5,12.5,6.25,6.25
Cc1oc(-c2ccccc2)nc1CCCc1nc2cc(C[C@H](Oc3ccc(OCc4ccccc4)cc3)C(=O)O)ccc2o1,> 200,6.25,1.56,1.56,1.56
Cc1oc(-c2ccccc2)nc1CCCc1nc2cc(C[C@H](Oc3ccc(I)cc3)C(=O)O)ccc2o1,> 200,12.5,1.56,1.56,6.25
CO/N=C(\C(=O)N[C@@H]1C(=O)N2C(C(=O)O)=C(COC(C)=O)CS[C@H]12)c1csc(N)n1 [CEFOTAXIME],,200,3.12,3.12,0.78
